According to the EternaBench riboswitch data:

Tested on: MS2 coat protein
Assay: apparent Kd, MS2 coat protein; higher = weaker binding; RNA-MaP array; FMN 200 µM where present
In short: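 The apparent Kd is the median of filtered binding-curve fits, one per cluster, to green signal normalised to red-channel RNA signal and control-cluster median Fmax. The clusters were on Illumina sequencing chips, and stalled E. coli RNA polymerase had transcribed the designs on them. Titration used SNAP-549-labelled MS2 coat protein from 0.7 or 1.5 nM, doubling to 3 µM, without and then with constant ligand, in 100 mM Tris-HCl pH 7.5, 80 mM KCl, 4 mM MgCl2, BSA, DTT, yeast tRNA and Tween-20.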

[1] = designed as: ON switch for flavin mononucleotide, no ligand
[2] = ligand present: flavin mononucleotide, designed as: ON switch for flavin mononucleotide
[3] = designed as: OFF switch for flavin mononucleotide, no ligand
[4] = ligand present: flavin mononucleotide, designed as: OFF switch for flavin mononucleotide

Sequence	apparent Kd [1]	apparent Kd [2]	apparent Kd [3]	apparent Kd [4]
GUGGUCAGACAUGAGGAUCACCCAUGUGGAAUAAAUAACACACAGGAUAUGUAAUAUAAAAUAUAACAGAAGGGUGGAUUGGUG	352 nM	181 nM		
ACAGCGAUGGUUAGGAUAUCCACGAGUACUUCGUCGGAGAAGGAACAUGAGGAUCACCCAUGUAGAUCCCAGGG			146 nM	319 nM
GCCAUCGUAUGAGGAUAUGGCACCGAAACGGUGCCAGAAGGCAUGUCAAUAGACAUGAGGAUCACCCAUGUCUUAUCGAUGGCA	19.9 nM	18.9 nM		
GCCAUCGUAUGAGGAUAUGACACCGAAACGGUGUCAGAAGGCAUGUCGAUAGACAUGAGGAUCACCCAUGUAUUAACGAUGGCA	740 nM	94.2 nM		
ACAUGAGGAUCACCCAUGUAUACAUAGGAUAUUGGUGAUCAGGCAUGUUUUACAGGAUAUGUCUGCGAGAAGGAUGCAAGUUGU	633 nM	346 nM		
UUAUGCUUAGAGAAGGUUCAAACUACAUAUUGCGCACAUGAGGAUCACCCAUGUUGGUGAAUAAGAAAGGAUAUUUGACUGUGC			245 nM	171 nM
GACGCUGACCGAGGAUAUACAAUAAAACAACAAACACCUCGUGUCAGAACAUGAGGAUCACCCAUGUAGAAGGCGGCAGGUCUA			48.6 nM	127 nM
GGAUCGAAAGUGAGGAUAUGCUGGUCCUUGGAUCAGCAGAAGGCACAUGAGGAUCACCCAUGUGGUAACGGUCC			33.8 nM	172 nM
AGUACUACAGGAUAUACGAGGGAGGUCCACGUGACCCUUUUACAUGAGGAUCACCCAUGUAGAAGGGUAGUACA			23.3 nM	26.8 nM
CCCUCGUAGUAGAAGGGCGGCCGAAAUCUGCACGCAGGAUAUACAUGAGGAUCACCCAUGUACUGAGCUGAAGAGCACUUGGAA			15.1 nM	14.5 nM
AAAUAGCUAGAGGAUAUCGGAUAGGAUUUACUACGAGAAGGUUAGACAUGAGGAUCACCCAUGUUCUGUUGGGA			41.5 nM	39.2 nM
GUGAAGUGAGGAUAUACGAGAGAGGCUGAACCGGACGAGAAGUAGAAGGCACAUGAGGAUCACCCAUGUAAGGA			33 nM	32.1 nM
CGCGGUACUUAGGUACCACACAUGAGGAUCACCCAUGUAUCACAGGAUAUGCAUGAUAUAUUCAGGCAGAAGGGUGAUCUUACC	37.8 nM	99.4 nM		
CUUAUGUGAGGAUAUCAGUAGUAAAAAAAUAAAAUUACUACUGAGAAGGCACAUGAGGAUCACCCAUGUUCCUC			115 nM	429 nM
AAAGUUGGUAGGCCCUUGGAACAUGAGGAUCACCCAUGUAAGGAGGAUAUGCCCGGUACCCGCUGGCAGAAGGCCUUAUAAGAA			20.5 nM	143 nM
UGUGUCUGUAGAGGAUAUCCGAGCGUUCGGCGAGGAGAAGGCUGCAACACAUGAGGAUCACCCAUGUAGGUUGUGUCUCCCUAC			10.9 nM	32.2 nM
GGUACCAUCACAGGAUAUGCUUUUCUUUGGGAAGCAGAAGGGUGUAACAUGAGGAUCACCCAUGUGGUACCAGGGCGUGAGCCC	170 nM	14.8 nM		
UGGUACUAGGGAGGAUAUGGGAAGAUACAUGAGGAUCACCCAUGUUUAAGAAAGCCGAGAGGCAACUAGAAGGCCCUAGUACCU	278 nM	13.8 nM		
GUGAGUAGUCAGGAUAUGCUGUACAAAAGUACAGCAGAAGGGAUUACAUGAGGAUCACCCAUGUUAUCUUCAUG			185 nM	510 nM
ACUACGAUAGCGAUAUGAUCGAGAGAUCAUGUCGCUAAAUUUAGAAGGACAUGAGGAUCACCCAUGUAGGAUAUGGGUCGUAGA	28 nM	9.62 nM		
CCGGAAACGGGUAGCCUGACAUGAGGAUCACCCAUGUGAACCAAGGAUAUGGAUCCUAAUUGGAUCCAGAAGGUGGAAGGCUAC	243 nM	45.3 nM		
GGGCUGGGAGGAUAUUCAUUGGGAAACAUGAGGAUCACCCAUGUGAUAUAAGGGAAAUCCGGAGAAGGCUCGGUUC			18.1 nM	18.8 nM
ACAUGAGGAUCACCCAUGUUGACAUAGGAUAUACAACAUUAGUUUCAUUCAUGUAAACUUUGAUAGUAGAAGGAUGGUACAUGA			13.2 nM	13 nM
UGGUACAUGGGAGGAUAUGGGUUGAUAACAUGAGGAUCACCCAUGUUAAAUAUCCCGAGAGGGAACUAGAAGGCCCAUGUACCU	643 nM	46 nM		
CUUUUGGCAGGAUAUGCUUUUUUUGACAUGAGGAUCACCCAUGUGAUGCAUUUUGGGUUUGCAGAAGGGCCUGAGU			63.5 nM	87.5 nM
CUGACGUCAGGAUAUCUGAUGUCUAACUUCGGUUAGACAUCAGAGAAGGGACAUGAGGAUCACCCAUGUCAGAG			28.7 nM	23.1 nM
CUGUUAUAGAUCCAGAAUUACAACAUGAGGAUCACCCAUGUGCAGGAUAUCGGGUUGAUAGGCGCCGAGAAGGGUAUAGUCACG			60.2 nM	61.6 nM
GGUGCGUAUGUGAGGAUAUGCUGGUCCUUGGCUCGGCAGAAGGCACAUGAGGAUCACCCAUGUGGUGUCGUACA			112 nM	50.9 nM
